Measurements gathered from unrelated publications.
Compare with care: the assays were run in different laboratories.
PADI1: Protein-arginine deiminase type-1 (PADI1, Homo sapiens, UniProt Q9ULC6)
KDR: Vascular endothelial growth factor receptor 2 (KDR, Homo sapiens, UniProt P35968)
CDK16: Cyclin-dependent kinase 16 (CDK16, Homo sapiens, UniProt Q00536)
ATAD2 bromodomain: ATPase family AAA domain-containing protein 2, bromodomain (ATAD2, Homo sapiens, UniProt Q6PL18)

Structure (SMILES)	target	assay	system	conditions	endpoint	value
CC(C)(C)n1nnc([C@H](CCCNC(=N)CF)NC(=O)c2ccccc2C(=O)O)n1	PADI1	enzyme activity, inhibitor	–	–	kinact/KI	1670 M⁻¹ s⁻¹
COc1ccc(C=NNC(=O)c2sc(Nc3ccccc3)c(C(=O)Nc3ccc(OC)cc3)c2NC(C)=O)cc1	KDR	enzyme activity, inhibitor	–	10 nM	remaining activity	96%
Nc1ncnc2occ(-c3ccc(NC(=O)Nc4cc(C(F)(F)F)ccc4F)cc3)c12	Phosphatidylinositol 5-phosphate 4-kinase type-2 beta (PIP4K2B, Homo sapiens, UniProt P78356)	enzyme activity, inhibitor	–	20 µM	remaining activity	100%
COc1ccc(NC(=O)c2c(Nc3ccccc3)sc(C(=O)NN=Cc3ccc(Cl)cc3)c2NC(C)=O)cc1	KDR	enzyme activity, inhibitor	–	1 µM	remaining activity	83.7%
NCCCC[C@H](NC(=O)[C@@H]1CCCN1C(=O)[C@@H]1CSSC[C@H](NC(=O)CNC(=O)CNC(=O)CN)C(=O)N[C@@H](Cc2ccc(O)cc2)C(=O)N[C@@H](Cc2ccccc2)C(=O)N[C@@H](CCC(N)=O)C(=O)N[C@@H](CC(N)=O)C(=O)N1)C(=O)NCC(N)=O	Vasopressin V1a receptor (AVPR1A, Homo sapiens, UniProt P37288)	calcium signal, agonist	CHO-S	–	Emax	41%
Cc1ccc(C(=O)Nc2ccc(CN3CCN(C)CC3)c(C(F)(F)F)c2)cc1C#Cc1cnc2cccnn12	1-phosphatidylinositol 3-phosphate 5-kinase (PIKFYVE, Homo sapiens, UniProt Q9Y2I7)	cell-free assay	–	23.5 nM	remaining signal	100%
COc1ccc(NC(=O)c2c(Nc3ccccc3)sc(C#N)c2NC(=O)CNc2ccc([N+](=O)[O-])cc2)cc1	KDR	enzyme activity, inhibitor	–	100 µM	remaining activity	68.8%
CN(C)C1CCN(CC#Cc2nn(C3CCCC3)c3nc(NCc4ccccc4)ncc23)C1 (stereo not drawn)	cGMP-dependent protein kinase 2 (PRKG2, Homo sapiens, UniProt Q13237)	enzyme activity, inhibitor, FRET	–	0.1 µM	inhibition	7%
CC(C)(C)n1nnc([C@H](CCCNC(=N)CF)NC(=O)c2ccccc2)n1	PADI1	enzyme activity, inhibitor	–	–	kinact/KI	26.6 M⁻¹ s⁻¹
Cn1c2c(Cl)c(Cl)ccc2c2cc(N)[nH]c(=O)c21	CDK16	thermal stability, DSF	–	10 µM	ΔTm	0.3 °C
N=C(CF)NCCC[C@H](NC(=O)c1ccccc1)c1nn[nH]n1	PADI1	enzyme activity, inhibitor	–	–	kinact/KI	5.75 M⁻¹ s⁻¹
Cn1c2c(Cl)c(Cl)ccc2c2cc[nH]c(=O)c21	CDK16	thermal stability, DSF	–	10 µM	ΔTm	0 °C
N=C(CF)NCCC[C@H](NC(=O)c1ccc(-c2ccccc2)cc1)c1nn[nH]n1	PADI1	enzyme activity, inhibitor	–	–	kinact/KI	13.7 M⁻¹ s⁻¹
COc1ccc(NC(=O)c2c(Nc3ccccc3)sc(C(=O)NN=Cc3ccc(OC)c(O)c3)c2NC(C)=O)cc1	KDR	enzyme activity, inhibitor	–	10 nM	remaining activity	99%
O=c1c(-c2ccc(O)cc2)coc2cc(O)ccc12	Glycogen synthase kinase-3 beta (GSK3B, Homo sapiens, UniProt P49841)	enzyme activity, inhibitor, ADP detection	–	100 µM	inhibition	59.2%
Cc1cnc(Nc2ccc(OCCN3CCCC3)cc2)nc1Nc1cccc(S(=O)(=O)NC(C)(C)C)c1	ATAD2 bromodomain	thermal stability, DSF	–	10 µM	ΔTm	-0.25 °C
COc1ccc(NC(=O)c2c(Nc3ccccc3)sc(C#N)c2NC(=O)CNc2ccc(Cl)cc2)cc1	KDR	enzyme activity, inhibitor	–	10 µM	remaining activity	29.6%
N=C(CCl)NCCC[C@H](NC(=O)c1ccccc1)c1nn[nH]n1	PADI1	enzyme activity, inhibitor	–	–	kinact/KI	110 M⁻¹ s⁻¹
CC[C@H]1OC(=O)[C@H](C)[C@@H](O[C@H]2C[C@@](C)(OC)[C@@H](O)[C@H](C)O2)[C@H](C)[C@@H](O[C@@H]2O[C@H](C)C[C@H](N(C)C)[C@H]2O)[C@](C)(O)C[C@@H](C)C(=O)[C@H](C)[C@@H](O)[C@]1(C)O	Motilin receptor (MLNR, Homo sapiens, UniProt O43193)	inositol phosphate, agonist, TR-FRET	AD293	–	Emax	100%
COc1ccc(NC(=O)c2c(Nc3ccccc3)sc(C#N)c2NC(=O)CNc2ccc(Br)cc2)cc1	KDR	enzyme activity, inhibitor	–	10 nM	remaining activity	93%
CC(C)(C)n1nnc([C@H](CCCNC(=N)CCl)NC(=O)c2ccccc2)n1	PADI1	enzyme activity, inhibitor	–	–	kinact/KI	52.4 M⁻¹ s⁻¹
COc1ccc(NC(=O)c2c(Nc3ccccc3)sc(C(=O)NN=Cc3cc(OC)c(OC)c(OC)c3)c2NC(C)=O)cc1	KDR	enzyme activity, inhibitor	–	10 nM	remaining activity	100%
Cc1ccc(C(=O)NCc2ccsc2)cc1C#Cc1cn(C(C)C)c2ncnc(N)c12	[Pyruvate dehydrogenase (acetyl-transferring)] kinase isozyme 2, mitochondrial (PDK2, Homo sapiens, UniProt Q15119)	enzyme activity, inhibitor	–	1 µM	activity vs control	91%
Oc1ccc(-c2nc(-c3ccncc3)c(-c3ccc(F)cc3)[nH]2)cc1	ATAD2 bromodomain	thermal stability, DSF	–	10 µM	ΔTm	0.05 °C
